Active and inactive are the calls of the source. No cut-off for these calls is given here.
What was measured:
[1] = target: Adenosine receptor A2a (Homo sapiens) (UniProt P29274); assay: Displacement of [3H]2-[p-(2-carboxyethyl)phenylethylamino]-50-N-ethylcarboxamidoadenosine from human recombinant A2AR expressed in HEK293 cells at 10 uM; type: cell-based
In short: (§1)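 Single-concentration radioligand displacement at 10 μM. Membranes came from CHO cells stably expressing human A1AR or A3AR, or HEK293 cells stably expressing human A2AAR. Agonist radioligands were [3H]N6-[(R)-1-methyl-2-phenylethyl]adenosine (A1), [3H]2-[p-(2-carboxyethyl)phenylethylamino]-5′-N-ethylcarboxamidoadenosine (A2A) and [125I]N6-(4-amino-3-iodobenzyl)adenosine-5′-N-methyluronamide (A3). Read-out was percent inhibition of binding.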

[2] = target: T1, Adenosine receptor A1 (Homo sapiens) (UniProt P30542); assay: Displacement of [3H]N6-[(R)-1-methyl-2-phenylethyl]adenosine from human recombinant A1AR expressed in CHO cells at 10 uM; type: cell-based; in short: as §1
T1 sequence (whole entry): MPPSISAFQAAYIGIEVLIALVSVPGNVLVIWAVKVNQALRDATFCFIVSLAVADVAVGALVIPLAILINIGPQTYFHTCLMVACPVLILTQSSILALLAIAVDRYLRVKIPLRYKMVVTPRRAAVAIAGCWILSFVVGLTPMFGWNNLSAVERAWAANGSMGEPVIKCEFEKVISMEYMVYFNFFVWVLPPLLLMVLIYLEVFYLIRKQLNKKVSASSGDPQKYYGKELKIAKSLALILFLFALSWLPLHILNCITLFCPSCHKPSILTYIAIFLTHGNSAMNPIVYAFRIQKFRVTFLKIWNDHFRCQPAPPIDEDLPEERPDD

[3] = target: T2, Adenosine receptor A3 (Homo sapiens) (UniProt P0DMS8); assay: Modulatory activity at human recombinant A3AR expressed in CHO cells assessed as inhibition of forskolin-induced stimulation of cAMP production; type: functional, cell-based
T2 sequence (whole entry): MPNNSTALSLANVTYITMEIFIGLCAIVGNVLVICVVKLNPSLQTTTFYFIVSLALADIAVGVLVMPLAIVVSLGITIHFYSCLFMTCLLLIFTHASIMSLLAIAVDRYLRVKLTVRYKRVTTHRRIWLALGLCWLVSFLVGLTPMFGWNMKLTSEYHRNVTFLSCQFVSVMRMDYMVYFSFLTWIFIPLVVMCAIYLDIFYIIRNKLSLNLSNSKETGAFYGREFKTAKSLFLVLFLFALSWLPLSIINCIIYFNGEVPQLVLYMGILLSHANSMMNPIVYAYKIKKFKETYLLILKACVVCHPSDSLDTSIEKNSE
In short: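 CHO cells stably expressing human A3AR were plated and grown 24 h, then washed in DMEM with 50 mM HEPES, pH 7.4. Compounds and/or agonist were added with rolipram (10 μM) and adenosine deaminase (3 units/mL). Forskolin (10 μM) was added at 45 min and incubation ran 15 more min. Cells were lysed in 0.1 M HCl. cAMP was measured by competitive binding of [3H]cAMP (2 nM) to protein kinase A, with a cAMP standard curve, filtration and scintillation counting.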

[4] = target: T3, Adenosine receptor A3 (Homo sapiens, UniProt P0DMS8); assay: Displacement of [125I]N6-(4-amino-3-iodobenzyl)adenosine-50-N-methyluronamide from human recombinant A3AR expressed in CHO cells; type: cell-based
T3 sequence (P0DMS8 whole entry): T2 sequence (whole entry)
In short: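 Competition binding used membranes of CHO cells stably expressing human A3AR and the agonist radioligand [125I]N6-(4-amino-3-iodobenzyl)adenosine-5′-N-methyluronamide. IC50 values from competition curves were converted to Ki by Cheng-Prusoff. Values are mean ± S.E.M.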

[5] = target: T2, Adenosine receptor A3 (Homo sapiens); assay: Displacement of [125I]N6-(4-amino-3-iodobenzyl)adenosine-50-N-methyluronamide from human recombinant A3AR expressed in CHO cells at 10 uM; type: cell-based; in short: as §1
[6] = target: Adenosine receptor A2a (Homo sapiens) (UniProt P29274); assay: Displacement of [3H]2-[p-(2-carboxyethyl)phenylethylamino]-50-N-ethylcarboxamidoadenosine from human recombinant A2AR expressed in HEK293 cells at 50 uM; type: cell-based
In short: (§2)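 Percent inhibition of agonist radioligand binding measured at a single 50 μM test concentration. A1: CHO cell membranes with stably expressed human A1AR and [3H]N6-[(R)-1-methyl-2-phenylethyl]adenosine. A2A: HEK293 cell membranes with stably expressed human A2AAR and [3H]2-[p-(2-carboxyethyl)phenylethylamino]-5′-N-ethylcarboxamidoadenosine.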

[7] = target: T1, Adenosine receptor A1 (Homo sapiens); assay: Displacement of [3H]N6-[(R)-1-methyl-2-phenylethyl]adenosine from human recombinant A1AR expressed in CHO cells at 50 uM; type: cell-based; in short: as §2
[8] = target: T3, Adenosine receptor A3; assay: (§3) Agonist activity at human recombinant A3AR expressed in CHO cells assessed as inhibition of forskolin-induced stimulation of cAMP production; type: functional, cell-based
[9] = target: T2, Adenosine receptor A3 (Homo sapiens); assay: as §3; type: functional, cell-based

Sequence of Adenosine receptor A2a (Homo sapiens) (P29274 whole entry): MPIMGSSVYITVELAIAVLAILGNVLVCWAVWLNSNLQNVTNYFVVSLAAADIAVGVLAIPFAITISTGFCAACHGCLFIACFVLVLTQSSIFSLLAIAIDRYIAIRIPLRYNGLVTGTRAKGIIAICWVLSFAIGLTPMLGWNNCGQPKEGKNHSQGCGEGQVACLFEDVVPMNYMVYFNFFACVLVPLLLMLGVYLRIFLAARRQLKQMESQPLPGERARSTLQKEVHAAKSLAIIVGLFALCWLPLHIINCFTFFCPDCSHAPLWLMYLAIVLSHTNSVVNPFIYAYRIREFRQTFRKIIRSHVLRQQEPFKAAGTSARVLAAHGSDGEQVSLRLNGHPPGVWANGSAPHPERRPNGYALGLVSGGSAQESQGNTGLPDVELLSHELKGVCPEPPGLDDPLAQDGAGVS

inhibition [1] | inhibition [2] | inhibition [5] | Structure (SMILES) | also measured
17% | 12% | – | COc1ccc(Cl)cc1CNc1ncnc2c1ncn2[C@@H]1OC[C@](O)(CO)[C@H]1O | Activity [3]: inactive; Ki [4]: 978 nM
22% | 35% | 45% | OC[C@]1(O)CO[C@@H](n2cnc3c(NCc4cccc(I)c4)ncnc32)[C@@H]1O | –
– | – | 7% | Nc1ncnc2c1ncn2[C@@H]1OC[C@@H](CO)[C@H]1O | inhibition [6]: 76%; inhibition [7]: 74%
9% | 8% | 10% | CCNC(=O)[C@@H]1CO[C@@H](n2cnc3c(N)ncnc32)[C@@H]1O | –
– | – | 10% | Nc1ncnc2c1ncn2[C@@H]1OC[C@@](O)(CO)[C@H]1O | inhibition [6]: 64%; inhibition [7]: 0%
15% | 10% | 31% | Nc1ncnc2c1ncn2[C@H]1C[C@@H](CO)CO1 | –
12% | 6% | 3% | Nc1c2ncn([C@@H]3OC[C@@](O)(CO)[C@H]3O)c2nc[n+]1Cc1cccc(Cl)c1 | –
14% | 13% | – | COc1ccc(Cl)cc1CNc1ncnc2c1ncn2[C@@H]1OC[C@@](O)(CO)[C@H]1O | IC50 [8]: 1560 nM; Emax [9]: 50.9%; Ki [4]: 3070 nM
2% | 7% | 8% | CCNC(=O)OC[C@@H]1CO[C@@H](n2cnc3c(N)ncnc32)[C@@H]1O | –
10% | 10% | 43% | OC[C@@]1(O)CO[C@@H](n2cnc3c(NCc4cccc(Cl)c4)ncnc32)[C@@H]1O | –
15% | 19% | 44% | OC[C@]1(O)CO[C@@H](n2cnc3c(NCc4cccc(Cl)c4)ncnc32)[C@@H]1O | –
17% | 27% | 48% | OC[C@@]1(O)CO[C@@H](n2cnc3c(NCc4cccc(I)c4)ncnc32)[C@@H]1O | –
12% | 9% | 6% | CCNC(=O)OC[C@]1(O)CO[C@@H](n2cnc3c(N)ncnc32)[C@@H]1O | –
19% | 6% | 35% | Nc1ncnc2c1ncn2[C@@H]1OC[C@](O)(CO)[C@H]1O | –
10% | 12% | 26% | CNC(=O)OC[C@@]1(O)CO[C@@H](n2cnc3c(N)ncnc32)[C@@H]1O | –
– | – | 7% | Nc1ncnc2c1ncn2[C@H]1C[C@H](CO)CO1 | inhibition [7]: 0%
19% | 6% | 32% | Nc1ncnc2c1ncn2[C@@H]1OC[C@H](CO)[C@H]1O | –

— ChEMBL document CHEMBL3351911, “Synthesis and evaluation of N⁶-substituted apioadenosines as potential adenosine A₃ receptor modulators” (Bioorg Med Chem, 2014)
